Cardio protect – myocardial damage modulation in H9c2 cells; H9c2 cardiomyocytes, H2O2 injury protection, ATPLite, 2 h; protection from H2O2 cell death, % at 20 µM; hit rate 0.63% among 360,000; AID 588492;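 active means compounds giving at least 50% protection of heart cells from peroxide-induced death in the single-dose screen, raw or plate-pattern-corrected value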
aDG glyco up – increases alpha dystroglycan glycosylation; Pro5-aDG cells, alpha-DG glycosylation AlphaScreen (IIH6); 0% Pro5, 100% B10-LARGE cell signal; activation, % at 10 µM; hit rate 0.22% among 360,000;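 active means activation of at least 8% versus controls, or a plate z-score of at least 8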;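 further: Pro5 are CHO cells carrying HIG-tagged alpha-DG that lacks glycosylation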
UCH37 inh – human UCH37 deubiquitinating enzyme inhibition. Q9Y5K5. purified proteasome/UCH37, Ub-AMC cleavage fluorescence. inhibition, % (no concentration beside the values). hit rate 0.33% among 330,000. AID 588478;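 active means mean inhibition over replicate wells above about 20%, limit read from the data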
Target sequence (Q9Y5K5 whole entry, looked up): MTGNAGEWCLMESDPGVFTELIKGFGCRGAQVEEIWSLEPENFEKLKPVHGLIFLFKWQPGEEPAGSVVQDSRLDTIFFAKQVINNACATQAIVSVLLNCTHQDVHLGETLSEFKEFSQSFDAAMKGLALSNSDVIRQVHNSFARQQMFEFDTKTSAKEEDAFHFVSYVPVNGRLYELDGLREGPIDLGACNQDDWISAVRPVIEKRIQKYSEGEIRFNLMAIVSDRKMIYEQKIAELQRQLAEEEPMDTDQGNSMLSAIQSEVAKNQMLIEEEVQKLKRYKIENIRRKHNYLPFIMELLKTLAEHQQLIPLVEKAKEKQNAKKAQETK
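Material: human UCH37 enzyme supplied as purified proteasome complex / Amount: 0.15 nM proteasome as dispensed / Buffer or medium: pH 7.4 Tris-HCl (50 mM) with ovalbumin, ATP-MgCl2, DTT / Times: preincubation 30 min, reaction 25 min, room temperature / Technique: AMC fluorescence from Ub-AMC cleavage, excitation 355 nm, emission 460 nm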
B2AR ag – human beta-2 adrenergic receptor agonism by FAP. Am2.2-beta2AR cells, FAP receptor internalization, flow cytometry. response, % (no concentration beside the values). hit rate 0.43% among 340,000. AID 504454;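 active means response above a set limit, near 3 SD of response in nonfluorescent compounds, cut at about 42% in these data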
PfGluPho inh – PfG6PD (Plasmodium falciparum) enzyme inhibition; PfGluPho enzyme, NADPH resazurin-diaphorase fluorescence; inhibition, % at 20 µM; hit rate 0.78% among 350,000; AID 504690;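 active means inhibition reaching at least a set limit at 20 µM in the primary screen, cut at about 59% in these data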
HKDC1 inhibitor – inhibitors of human hexokinase HKDC1. hit rate 0.16% among 340,000. recombinant HKDC1, G6PDH/diaphorase resazurin coupled fluorescence. AID 493160. inhibition, % at 20 µM;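 active means inhibition above about 35% when tested at 20 µM, limit read from the data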
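Test system: recombinant HKDC1 (HK5) hexokinase enzyme, produced in-house / Doses: 20 µM test compound, 1% DMSO / Timing: 90 min, room temperature / Detection: G6PDH/diaphorase-coupled fluorescence, 1 mM NADP, 100 µM resazurin, 525/613 nm / Control set: DMSO wells with and without enzyme mix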
PfG6PD confirm – confirmation of Plasmodium falciparum G6PD inhibitors | recombinant PfGluPho, NADPH-diaphorase-resazurin fluorescence | shares compounds with PfGluPho inh | AID 504753 | hit rate 34% among 2,400 | inhibition, % at 20 µM;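 active means inhibition of at least 50% at 20 µM in any single replicate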
Diaphorase 10uM – inhibits diaphorase or oxidizes, flagging false PfG6PD hits; inhibition, % at 20 µM; diaphorase-coupled resazurin reduction, fluorescence, NADPH 10 uM; shares compounds with PfGluPho inh; hit rate 39% among 820; AID 504862;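 active means average inhibition reaching 50% or more with the compound at 20 µM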;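 further: resorufin red fluorescence formed as diaphorase reduces resazurin using NADPH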
Diaph ctr 30uM – diaphorase inhibition or oxidation at 30 uM NADPH | shares compounds with PfGluPho inh | Diaphorase/resazurin coupled assay, resorufin fluorescence | inhibition, % at 20 µM | hit rate 29% among 820;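 active means inhibition averaging 50% or more, tested at 20 µM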
Each line names hits and unclear results; the compound was inactive in the other large screens (follow-up assays come after a bar, where shown). Only some compounds are listed: those with a hit (about 2.1% of all), similar ones and a draw of the others.

C[C@H](NC(=O)c1cc2c(cn1)[nH]c1ccccc12)C(=O)O	PfGluPho inh 97.7 (no result: UCH37 inh) | PfG6PD confirm 62.2 | Diaphorase 10uM inactive | Diaph ctr 30uM inactive
Nn1c(CSc2nc3ccccc3o2)nnc1CSc1nc2ccccc2o1	PfGluPho inh 87.0 | PfG6PD confirm 59.9 | Diaphorase 10uM 56.4 | Diaph ctr 30uM inactive
O=C(/N=C1\NC(=O)C(F)(C(F)(F)F)S1)NC1CCCCC1 (stereo not drawn)	PfGluPho inh 73.4 | PfG6PD confirm inactive
O=c1cc(COc2ncnc3ccccc23)nc2sccn12	none
Cc1ccc(/C=C/C(=O)Nc2ccc([N+](=O)[O-])cc2)o1	PfGluPho inh 88.0 | PfG6PD confirm inactive
CC(=NNC(=O)c1nc(C)cc(C)n1)c1ccccc1	none (no result: Cardio protect, aDG glyco up, B2AR ag, PfGluPho inh, HKDC1 inhibitor)
C#CCOCCOCCOCCNc1nc(N2CCN(C(=O)CCCCCCCCCCNC(=O)[C@H](CCCCN)n3cc(CCO)nn3)CC2)nc(N2CCN(C(=O)CCCCCCCCCCNC(=O)[C@H](CCCCN)n3cc(C[C@@H](C)CC)nn3)CC2)n1	PfGluPho inh 77.0 (no result: Cardio protect, aDG glyco up, B2AR ag) | PfG6PD confirm inactive
O=C(CCC(=O)N1CCN(S(=O)(=O)c2ccc(Cl)cc2)CC1)NCc1ccccc1	none
CC1(CC(=O)NN=Cc2ccc(-c3ccc(C(=O)O)cc3)o2)OCCO1	none (no result: Cardio protect, aDG glyco up, B2AR ag, PfGluPho inh, HKDC1 inhibitor)
COC(=O)[C@H](C)NC(=O)c1cc2c(cn1)[nH]c1ccccc12	PfGluPho inh 90.4 (no result: UCH37 inh) | PfG6PD confirm 55.0 | Diaphorase 10uM inactive | Diaph ctr 30uM inactive
Cc1onc(-c2ccc(Cl)cc2Cl)c1-c1csc(NN=Cc2ccccc2)n1	none (no result: Cardio protect, aDG glyco up, B2AR ag, PfGluPho inh, HKDC1 inhibitor)
Cc1ccc(S(=O)(=O)Nc2ccccc2O)cc1	none (no result: Cardio protect, UCH37 inh, B2AR ag, PfGluPho inh, HKDC1 inhibitor)
COc1ccc(C(=O)N/N=C/c2ccc(OC)c(COc3ccccc3)c2)cc1	none (no result: UCH37 inh)
Cc1ccc(/C=C/C(=O)Nc2sc(C)c(C)c2C(=O)OC(C)C)o1	PfGluPho inh 59.7 | PfG6PD confirm inactive
Cc1[nH]c2ccccc2c1/C=N/Nc1nncn1N	PfGluPho inh 69.2 (no result: UCH37 inh) | PfG6PD confirm 60.0 | Diaphorase 10uM inactive | Diaph ctr 30uM inactive
Cc1ccc(C)c(S(=O)(=O)N2CCN(C(=O)CSc3ccccc3)CC2)c1	none
CC(=NO)C1(C)N(O)C(C)(C)C(c2ccc(Br)cc2)=[N+]1[O-] (stereo not drawn)	none (no result: Cardio protect, aDG glyco up, B2AR ag, PfGluPho inh, HKDC1 inhibitor)
Cc1ccc(/C=C/C(=O)Nc2ccc(Oc3ccccc3)cc2)o1	PfGluPho inh 60.8 | PfG6PD confirm inactive
c1ccc(-c2nn3c(Cn4nnc5ccccc54)nnc3s2)cc1	PfGluPho inh 74.7 | PfG6PD confirm inactive
CCOc1ccc(C=NNC(=O)C2(O)c3ccccc3-c3ccccc32)cc1	none (no result: Cardio protect, aDG glyco up, B2AR ag, PfGluPho inh, HKDC1 inhibitor)
c1ccc(-c2nn3c(Cn4cnc5ccccc54)nnc3s2)cc1	PfGluPho inh 64.0 | PfG6PD confirm inactive
C#CCOCCOCCOCCNc1nc(N2CCN(C(=O)[C@H](CCCCN)n3cc([C@@H](N)C(C)CC)nn3)CC2)nc(N2CCN(C(=O)[C@H](Cc3cc4ccccc4[nH]3)n3cc([C@@H](N)C(C)CC)nn3)CC2)n1 (stereo partly drawn)	PfGluPho inh 61.2 | PfG6PD confirm inactive
Cc1ccc(Nc2nc(-c3ccc(S(=O)(=O)N4CCOCC4)cc3)cs2)cc1	none | PfG6PD confirm inactive
CN(C)c1ccc(C=Nc2ccc(N(C)C)cc2)cc1	PfGluPho inh 65.5 | PfG6PD confirm inactive
COc1ccc(Cl)cc1NC(=O)c1cccc([N+](=O)[O-])c1O	PfGluPho inh 76.9 (no result: UCH37 inh) | PfG6PD confirm 57.4 | Diaphorase 10uM inactive | Diaph ctr 30uM inactive
c1cncc(-c2nn3c(Cn4cnc5ccccc54)nnc3s2)c1	PfGluPho inh 64.7 | PfG6PD confirm inactive
CCOC(=O)c1cc(C)[nH]c(=S)c1C#N	PfGluPho inh 74.2 | PfG6PD confirm inactive
Cc1cc(C=NNC(=O)c2cccc(N(C)C)c2)c(C)n1-c1cc(C(=O)O)cc(C(=O)O)c1	none (no result: Cardio protect, aDG glyco up, B2AR ag, PfGluPho inh, HKDC1 inhibitor)
O=C(NC1CCCC1)c1cc(COc2ccc3ncccc3c2)on1	none
O=C(NN=C/C=C/c1ccccc1[N+](=O)[O-])c1cc(-c2cccnc2)nc2ccccc12	none (no result: Cardio protect, aDG glyco up, B2AR ag, PfGluPho inh, HKDC1 inhibitor)
Oc1ccc(C=NNc2ncnc3c2ncn3Cc2ccccc2)cc1O	none (no result: Cardio protect, aDG glyco up, B2AR ag, PfGluPho inh, HKDC1 inhibitor)
COc1ccc(/C=N/NC(=O)CSc2nnc(C)n2-c2ccccc2)c(OC)c1OC	none (no result: UCH37 inh)
CC(=NNC(=O)CSCc1ccc(Cl)cc1)c1ccc(NC(=O)c2ccccc2)cc1	none (no result: Cardio protect, aDG glyco up, B2AR ag, PfGluPho inh, HKDC1 inhibitor)
Cc1cccc(N(C(=O)c2snc(C(N)=O)c2N)C(C(=O)NCC2CCCO2)c2ccc(N(C)C)cc2)c1C (stereo not drawn)	none (no result: UCH37 inh)

High-throughput results (PubChem)
